ChEMBL document CHEMBL1157792, “Pachycladins A-E, prostate cancer invasion and migration inhibitory Eunicellin-based diterpenoids from the red sea soft coral Cladiella pachyclados” (J Nat Prod, 2010)
Calls of active or inactive are those of the source. No cut-off for these calls is given here.

Columns and labels:
Assay type in all cases: functional, cell-based
[1] = system: PC-3; assay: Antimigratory activity against human PC3 cells at 50 uM by wound-healing assay
How it was run: (§1)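 Confluent PC-3 monolayers (>90%) in RPMI with 10% FBS, scratched with a pipet tip, washed with PBS, then given compound in DMSO, in triplicate, with DMSO vehicle control. Incubated 24 h serum-starved at 37 °C, fixed and stained with Diff Quick. Migrated cells counted in three or more random 400× fields; mean (SEM) per field.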

[2] = system: PC-3; assay: Antiinvasive activity against human PC3 cells at 50 uM by cultrex cell invasion assay
How it was run: (§2)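 PC-3 cells (50 000 per well) in serum-free RPMI seeded into the top chamber of wells coated with basement membrane extract (4 h, 37 °C), with compound in the top chamber. Lower chamber: RPMI with 10% FBS, fibronectin and N-formyl-met-leu-phe (10 nM) as chemoattractants. After 24 h at 37 °C, invaded cells stained with calcein-AM for 1 h; fluorescence read at ex 485/em 520 nm.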

[3] = system: PC-3; assay: Antimigratory activity against human PC3 cells at 200 uM by wound-healing assay; how it was run: as §1
[4] = system: PC-3; assay: Antimigratory activity against human PC3 cells at 10 uM by wound-healing assay; how it was run: as §1
[5] = system: PC-3; assay: Antiinvasive activity against human PC3 cells at 10 uM by cultrex cell invasion assay; how it was run: as §2
[6] = system: PC-3; assay: Antiproliferative activity against human PC3 cells at 50 uM after 96 hrs by MTT assay
How it was run: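 PC-3 cells (8 × 10^3 per well) allowed to attach for 24 h, then given serum-free RPMI with compound at 50, 20, 10 or 5 µM for 96 h at 37 °C, 5% CO2. MTT added for 4 h, formazan solubilized, absorbance read at 550 nm. Cell number taken from a hemocytometer-based standard curve; IC50 obtained by nonlinear regression of log concentration against cells/well.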

Row | SMILES | Activity [1] | further results
1 | C=C1CC[C@H](C(C)C)[C@@H]2[C@H]1[C@H]1CC(=C)[C@@H](OC(C)=O)CC[C@@](C)(OC(C)=O)[C@@H]2O1 | Active | –
2 | CC(=O)O[C@]1(C)CC[C@H](C(C)C)[C@@H]2[C@H]1[C@H]1C[C@]3(C)CCC[C@@](C)(O3)[C@@H]2O1 | Active | Activity [2]: Active
3 | C=C1CC[C@H](C(C)C)[C@@H]2[C@H]1[C@H]1C[C@](C)(O)[C@@H](O)CC[C@@](C)(OC(C)=O)[C@@H]2O1 | Active | –
4 | C=C1CC[C@H](C(C)C)[C@@H]2[C@H]1[C@H]1CC(=C)[C@]3(O)CC[C@@](C)(O3)[C@@H]2O1 | Active | –
5 | C=C1CC[C@H](C(C)C)[C@@H]2[C@H]1[C@H]1CC(=C)[C@@H](OC(C)=O)CC[C@@](C)(O)[C@@H]2O1 | Active | –
6 | O=C1NC(=O)/C(=C/c2ccc(O)cc2)N1 | – | Activity [3]: Active
7 | C=C1CC[C@H](C(C)C)[C@@H]2[C@H]1[C@H]1C[C@](C)(O)[C@@H](OC)CC[C@@](C)(O)[C@@H]2O1 | Active | Activity [2]: Active
8 | C=C1CC[C@H](C(C)C)[C@@H]2[C@H]1[C@@H]1CC(=C)[C@@H](O)CC[C@](C)(O)[C@H]2O1 | Active | –
9 | C=C1C[C@H]2O[C@H]([C@H]3[C@@H]2[C@](C)(OC(C)=O)CC[C@@H]3C(C)C)[C@@]2(C)CC[C@]1(O)O2 | Active | –
10 | C=C1C[C@H]2O[C@H]([C@@H]3[C@@H](C(C)C)[C@H](O)C[C@@](C)(OC(=O)CCC)[C@@H]32)[C@](C)(OC(C)=O)CC[C@@H]1O | Active | –
11 | C=C1CC[C@H](C(C)C)[C@@H]2[C@H]1[C@H]1C[C@](C)(O)[C@@H](O)CC[C@@](C)(O)[C@@H]2O1 | Active | Activity [2]: Active
12 | C=C1CC[C@H](C(C)C)[C@@H]2[C@H]1[C@H]1C/C(C)=C\CC[C@@](C)(O)[C@@H]2O1 | Active | –
13 | C=C1CC[C@H](C(C)C)[C@@H]2[C@H]1[C@H]1CC(=C)[C@@H](O)CC[C@@](C)(OC(C)=O)[C@@H]2O1 | Active | –
14 | CC(=O)O[C@]1(C)CC[C@H](C(C)C)[C@@H]2[C@H]1[C@H]1C[C@](C)(O)[C@@H](O)CC[C@@](C)(OC(C)=O)[C@@H]2O1 | – | Activity_index [4]: Active; Activity [5]: Active
15 | C=C1C[C@H]2O[C@H]([C@@H]3[C@@H](C(C)C)[C@H](O)C[C@@](C)(OC(C)=O)[C@@H]32)[C@](C)(OC(C)=O)CC[C@@H]1O | Active | –
16 | CCCC(=O)O[C@]1(C)CC[C@H](C(C)C)[C@@H]2[C@H]1[C@H]1C[C@](C)(O)[C@@H](O)CC[C@@](C)(OC(C)=O)[C@@H]2O1 | Active | Activity [6]: inactive; Activity [2]: Active
